PG9 Ab binder = binders of HIV-1 gp120 antibody PG9, primary screen, biochemical, TR-FRET. TR-FRET gp120-PG9 antibody binding. inhibition, % at 6.7 µM. hit rate 0.43% among 360,000. AID 624416, 2012; in the data active = inhibition above about 8.5%
NR2E3 ag-1 = inhibitors of NR2E3-RetCOR corepressor binding, primary screen, NR2E3 agonist project, biochemical, TR-FRET, GST-NR2E3, biotin-RetCOR; inhibition of corepressor binding, % at 4.78 µM; hit rate 0.12% among 320,000; Photoreceptor-specific nuclear receptor (Homo sapiens), Q9Y5X4; 1536-well;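 active = percent inhibition above the cutoff of mean plus 3 SD of all tested compounds, set per screening campaign, cut at about 20% in these data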;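 note: 0% = DMSO wells and 100% = biotin wells as full block of FRET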
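Material: NR2E3–RetCOR corepressor complex / Incubation: Compound–protein incubation for 5 h at 4 °C / Dosing: compound at 4.8 µM, single dose / Detection: time-resolved FRET / Benchmarks: high control biotin, low control 0.6% DMSO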
NR1D1 modulator = modulators of Rev-erb alpha DNA binding, primary screen, biochemical, FITC-DNA, fluorescence polarization, uHTS. Rev-erbα–FITC-DNA binding, 90 min. hit rate 0.79% among 370,000. activity, % at 10 µM. Nuclear receptor subfamily 1 group D member 1 (Homo sapiens), P20393;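 active = activity above about 14%, limit read from the data; passing the limit was not always enough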;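 note: 0% = DMSO wells with 35 nM protein and 100% = DMSO wells with 750 nM protein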
NR2E3 ag-2 = NR2E3 agonists in two-hybrid cells, primary screen, cell-based, luminescence, CHO-S, Gal4-NCOR/VP16-NR2E3; hit rate 0.35% among 360,000; Photoreceptor-specific nuclear receptor (Homo sapiens), Q9Y5X4; AID 602229, 2012; luciferase; inhibition of corepressor binding, % at 3.98 µM;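 active = inhibition above the mean of all tested compounds plus 3 SD, cut at about 70% in these data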;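 note: 0% = DMSO with NR2E3 transfected cells and 100% = cells lacking NR2E3 construct; higher means lower luciferase signal from less NR2E3 corepressor binding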
NR2E3 ag confirm = NR2E3 agonists, confirmation, biochemical, TR-FRET. shares compounds with NR2E3 ag-1. cell-free NR2E3 corepressor release, 5 h. activation (reported as inhibition), % at 3.98 µM. hit rate 39% among 360. AID 2379, 2010; in the data active = activation above about 20%
PPARg-NCOR2 ag = agonists of PPARg-NCOR2 corepressor interaction, counter-screen for NR2E3 agonist project, biochemical, TR-FRET | shares compounds with NR2E3 ag-1 | TR-FRET PPARg-NCOR2 coregulator interaction | inhibition, % at 3.98 µM | hit rate 45% among 360 | AID 504787, 2011; in the data active = inhibition above about 20%;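 note: 0% = DMSO vehicle and 100% = wells without protein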
PG9 bind confirm = binders of anti-gp120 antibody PG9, confirmation, biochemical, TR-FRET; TR-FRET PG9 antibody binding; inhibition, % at 6.7 µM; shares compounds with PG9 Ab binder; hit rate 90% among 1,500; AID 651571, 2012; in the data active = inhibition above about 9%
PGV04 counter = binders of control antibody PGV04, counter-screen for PG9 antibody binder project, biochemical, TR-FRET, distinct HIV envelope site; TR-FRET PGV04 antibody-gp120 binding; hit rate 95% among 1,500; inhibition, % at 6.7 µM; AID 651604, 2012; shares compounds with PG9 Ab binder; in the data active = inhibition above about 9.5%
Active calls of the source: *; · = not tested or not shown. A selection: hits, their analogues and other compounds. The true share with any hit is near 1.4%.

SMILES | PG9 Ab binder | NR2E3 ag-1 | NR1D1 modulator | NR2E3 ag-2 | NR2E3 ag confirm | PPARg-NCOR2 ag | PG9 bind confirm | PGV04 counter
O=S(=O)(Nc1cccnc1)c1ccc(Br)c2ccccc12 | 15* | 30* | 5 | 14 | 17 | 21* | 24* | 30*
N#CC(=C=[N-])C1=C(C#N)C(c2ccccc2F)C([n+]2ccccc2)C(O)(C2CC2)N1 (centres undefined) | 9.1* | 29* | -3 | -14 | -7 | 3 | 16* | 24*
O=C(C1=C(O)C(=O)N(CCc2ccccc2)C1c1cccnc1)c1ccco1 (centres undefined) | 7 | 25* | 2 | -8 | 17 | 23* | · | ·
Cc1noc(NS(=O)(=O)c2ccc(NC(=O)c3oc4ccc(Cl)cc4c3C)cc2)c1C | -1 | 2 | 2 | -43 | · | · | · | ·
CCN(CC(=O)NC(C)C)Cc1nc2c(Br)cc(Br)cc2c(=O)[nH]1 | 23* | 55* | 5 | -27 | 56* | 48* | 40* | 52*
COC(=O)c1cc2n3ccccc3c(C)c(-c3ccccc3)c-2c1C(=O)OC | 21* | 59* | 3 | -13 | 63* | 63* | 29* | 39*
CC(=O)CC1c2cc(F)ccc2C=C(c2ccsc2)N1c1ccc(C#Cc2cncn2C)cc1 (centres undefined) | 1 | · | 0 | -27 | · | · | · | ·
CCOC(=O)CCc1c(C)c(C#N)c2nc3ccccc3n2c1-n1cnc2ccccc21 | 17* | -1 | 19 | 17 | · | · | 22* | 27*
CC(=O)c1ccc(NC(=O)COc2ccccc2C(=O)Nc2ccccc2)cc1 | -3 | -2 | -2 | -12 | · | · | · | ·
CC(C)(C)OC(=O)NCCCCCNC(=O)c1nc[nH]c1C(=O)NCc1ccc(CNC(=O)OC(C)(C)C)cc1 | -1 | · | 1 | 79* | · | · | · | ·
COc1ccc(NC(=O)C2Cc3c(-c4ccncc4)ccnc3O2)cc1OC (centres undefined) | 0 | · | 6 | -6 | · | · | · | ·
O=C(COC(=O)CCNS(=O)(=O)c1ccc(Cl)cc1)NCc1ccco1 | 0 | 0 | -1 | -11 | · | · | · | ·
O=S(=O)(Nc1ccc(S(=O)(=O)Nc2ccccc2)cc1)c1ccccc1 | 0 | 2 | 0 | -2 | · | · | · | ·
CS(=O)(=O)N1CCCC(C(=O)Nc2ccc(F)cc2)C1 (centres undefined) | -2 | 0 | -1 | 18 | · | · | · | ·
CN1CCN(NC(=O)c2cc(-c3ccc(Br)s3)nc3ccccc23)CC1 | 19* | 26* | -1 | -9 | 16 | 20* | 39* | 68*
Cc1nn(CCc2nn[nH]n2)c2nc(-c3ccc(Br)cc3)cc(C(F)(F)F)c12 | 19* | 25* | 1 | 4 | 37* | 33* | 27* | 37*
O=C(CSc1nnc(-c2cccs2)o1)c1ccc(F)cc1 | · | · | 1 | · | · | · | · | ·
COc1cc2c(cc1OC)CN(c1nc(-c3cccnc3)nc3ccccc13)CC2 | -1 | 1 | 1 | -28 | · | · | · | ·

High-throughput results as filed in PubChem.
